M5 antag: CHRM5 antagonism in calcium assay; P08912; inhibition, % at 3 µM; CHO-hM5 cells, Fluo-8 calcium fluorescence, ACh EC80; 360,000 tested, 0.59% active;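 active means inhibition above a per-plate cutoff, the mean of that plate's test compounds plus 3 SD, cut at about 27% in these data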
CHRM5 agonist: agonists of human muscarinic M5 receptor (CHRM5); activation, % at 3 µM; AID 624037; 360,000 tested, 0.19% active; CHO-K1 hM5 cells, Fluo-8 calcium fluorescence; 0% DMSO wells, 100% maximal acetylcholine response; P08912;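 active means activation above the run's mean over test compounds plus 3 SD, cut at about 23% in these data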;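 further: signal is peak over basal fluorescence ratio across the kinetic read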
M4 PAM: positive allosteric modulators of human muscarinic M4 receptor | 360,000 tested, 0.4% active | P08173 | activation, % at 3 µM | AID 624126 | CHO-K1 hM4/Gqi5, Fluo-8 calcium fluorescence, ACh EC20; 0% = ACh EC20, 100% = maximal ACh;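 active means activation above its plate's cutoff, the mean activation of sample wells plus 3 SD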
Target sequence (P08173 whole entry, looked up): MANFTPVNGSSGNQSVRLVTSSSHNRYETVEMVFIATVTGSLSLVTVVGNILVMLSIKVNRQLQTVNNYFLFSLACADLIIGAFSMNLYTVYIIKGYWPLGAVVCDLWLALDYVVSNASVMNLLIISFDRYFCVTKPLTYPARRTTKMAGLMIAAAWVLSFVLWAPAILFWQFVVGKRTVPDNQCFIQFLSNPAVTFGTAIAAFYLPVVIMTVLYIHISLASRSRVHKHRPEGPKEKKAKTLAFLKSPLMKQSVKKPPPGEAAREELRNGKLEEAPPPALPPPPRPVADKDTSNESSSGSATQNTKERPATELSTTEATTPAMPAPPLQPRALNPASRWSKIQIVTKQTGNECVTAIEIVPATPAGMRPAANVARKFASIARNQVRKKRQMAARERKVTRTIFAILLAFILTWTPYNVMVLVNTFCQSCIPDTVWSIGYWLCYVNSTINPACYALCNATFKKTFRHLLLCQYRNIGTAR
M4 antag: CHRM4 antagonism in calcium assay; 360,000 tested, 0.73% active; AID 624125; CHO-hM4 cells, ACh EC80, Fluo-8 calcium fluorescence; inhibition, % at 3 µM;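 active means inhibition above its plate's cutoff, the mean inhibition of sample wells plus 3 SD, cut at about 27% in these data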
M4 ag: agonists of human muscarinic M4 receptor (CHRM4) | P08173 | CHO-K1 hM4/Gqi5, Fluo-8 calcium fluorescence; vehicle 0%, full acetylcholine response 100% | activation, % at 3 µM | 360,000 tested, 0.14% active;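 active means activation above the run mean over all test wells plus 3 SD, cut at about 32% in these data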;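 further: peak over basal fluorescence ratio per well then scaled between controls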
CHRM5 PAM: potentiates acetylcholine response at human M5 receptor; activation, % at 3 µM; AID 624038; 360,000 tested, 0.3% active; CHO-K1 hM5, Fluo-8 calcium, ACh EC20 PAM; 0% = ACh EC20, 100% = ACh EC100; P08912;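 active means activation above the run cutoff, the mean activation of all test compounds plus 3 SD, cut at about 18% in these data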
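Replicates: One well per compound, no replicates | System: Human M5 receptor in CHO-K1 cells | Benchmarks: Low control EC20 acetylcholine (0%), high control EC100 acetylcholine (100%) | Probe or stimulus: Acetylcholine, EC20 level | Times: Fluo-8 loading 80 min at 37 °C plus 30 min room temperature | Signal: Intracellular calcium via Fluo-8 fluorescence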
A number is an active result. In the library only some 1.9% were active in any assay of this set; here they are far more common.

Results for COc1ccc(OCc2cc(C(=O)N(C)Cc3cc(C4CC4)n[nH]3)no2)c(Cl)c1 ?
M5 antag: inactive; CHRM5 agonist: inactive; M4 PAM: inactive; M4 antag: inactive; M4 ag: inactive; CHRM5 PAM: inactive

Results for CCCSCCCNC(=O)c1ccccc1NC(=O)C1=CSCCO1 ?
M5 antag: inactive; CHRM5 agonist: inactive; M4 PAM: inactive; M4 antag: inactive; M4 ag: inactive; CHRM5 PAM: inactive

What do the screens show for `CCNC(=O)C1(C)CCCN(Cc2ccc3ccccc3c2Br)C1` (stereo unspecified)?
M5 antag: inactive; CHRM5 agonist: inactive; M4 PAM: inactive; M4 antag: 35; M4 ag: inactive; CHRM5 PAM: inactive

What do the screens show for `CC1(C)CC(=O)C2=C(C1)OC(N)=C(C#N)C2c1cccs1` (stereo unspecified)?
M5 antag: inactive; CHRM5 agonist: inactive; M4 PAM: inactive; M4 antag: inactive; M4 ag: inactive; CHRM5 PAM: inactive

How did CCCCCNC(=O)C(c1cc2ccccc2o1)n1c(=O)c(-c2ccco2)nc2ccccc21 (stereo unspecified) do in these assays?
M5 antag: inactive; CHRM5 agonist: inactive; M4 PAM: 27; M4 antag: inactive; M4 ag: inactive; CHRM5 PAM: inactive

How did COc1ccc(S(=O)(=O)N2CCOCC2)cc1NC(=O)CN1CCCc2ccccc21 do in these assays?
M5 antag: inactive; CHRM5 agonist: inactive; M4 PAM: inactive; M4 antag: inactive; M4 ag: inactive; CHRM5 PAM: inactive

How did O=C(O)CSCC(=O)NCc1ccc(Cl)cc1 do in these assays?
M5 antag: inactive; CHRM5 agonist: inactive; M4 PAM: 28; M4 antag: inactive; M4 ag: inactive; CHRM5 PAM: inactive

Results for COc1cccc(NC(=O)c2nc3nc(C)cc(C(F)F)n3n2)c1 ?
M5 antag: inactive; CHRM5 agonist: inactive; M4 PAM: inactive; M4 antag: inactive; M4 ag: inactive; CHRM5 PAM: inactive

Results for COc1ccc(Cc2nnc(NC(=O)CSc3ccccc3)s2)cc1OC ?
M5 antag: inactive; CHRM5 agonist: 28; M4 PAM: inactive; M4 antag: inactive; M4 ag: inactive; CHRM5 PAM: inactive

Results for COc1ccc(CS(=O)(=O)CC2(O)CCN(C(=O)c3cccc(C(F)(F)F)c3)CC2)cc1 ?
M5 antag: inactive; CHRM5 agonist: inactive; M4 PAM: inactive; M4 antag: inactive; M4 ag: inactive; CHRM5 PAM: inactive

Results for CCOC(=O)N1CCN(CC(=O)N2c3ccccc3Sc3ccccc32)CC1 ?
M5 antag: inactive; CHRM5 agonist: inactive; M4 PAM: inactive; M4 antag: inactive; M4 ag: inactive; CHRM5 PAM: inactive

Results for N#CCCn1cc(/C=N/O)c(-c2cccc([N+](=O)[O-])c2)n1 ?
M5 antag: 47; CHRM5 agonist: inactive; M4 PAM: inactive; M4 antag: inactive; M4 ag: inactive; CHRM5 PAM: inactive

What do the screens show for `CCN(CC)CCOC(=O)C(c1ccccc1)C1CCCCC1` (stereo unspecified)?
M5 antag: 99; CHRM5 agonist: inactive; M4 PAM: inactive; M4 antag: 100; M4 ag: inactive; CHRM5 PAM: inactive

What do the screens show for `COc1cc(OC)c(-c2c3cc(O)c(=O)cc-3oc3cc(O)c(O)cc23)cc1OC`?
M5 antag: 54; CHRM5 agonist: 326; M4 PAM: inactive; M4 antag: 52; M4 ag: 212; CHRM5 PAM: inactive

What do the screens show for `N#Cc1ccc(NC(=O)Nc2ccc(Oc3ccc(NC(=O)Nc4ccc(C#N)cc4)cc3)cc2)cc1`?
M5 antag: inactive; CHRM5 agonist: inactive; M4 PAM: inactive; M4 antag: inactive; M4 ag: inactive; CHRM5 PAM: inactive

Results for CN(CCN1CCOCC1)C(=O)CC1C(=O)NCCN1Cc1ccccc1C(F)(F)F (stereo unspecified) ?
M5 antag: inactive; CHRM5 agonist: inactive; M4 PAM: 19; M4 antag: inactive; M4 ag: inactive; CHRM5 PAM: inactive

Results for COc1ccc(CCNC(=O)CSc2ccc3nnc(CCNC(=O)c4ccc(C)cc4)n3n2)cc1OC ?
M5 antag: inactive; CHRM5 agonist: inactive; M4 PAM: inactive; M4 antag: inactive; M4 ag: inactive; CHRM5 PAM: inactive

Results for COc1ccc(C2=Nn3c(nnc3-c3ccccc3F)SC2)cc1OC1CCOC1 (stereo unspecified) ?
M5 antag: inactive; CHRM5 agonist: inactive; M4 PAM: inactive; M4 antag: inactive; M4 ag: inactive; CHRM5 PAM: inactive

How did CCOC(=O)C1=C[C@@H](C2CCCC2)N(S(=O)(=O)c2ccc([N+](=O)[O-])cc2)[C@H]1c1ccccc1 do in these assays?
M5 antag: inactive; CHRM5 agonist: inactive; M4 PAM: inactive; M4 antag: 39; M4 ag: inactive; CHRM5 PAM: inactive

What do the screens show for `O=C1/C(=C/c2ccc(N3CCCC3)cc2)NC(=S)N1C1CC1`?
M5 antag: 54; CHRM5 agonist: 69; M4 PAM: inactive; M4 antag: 36; M4 ag: 46; CHRM5 PAM: inactive

How did CCOc1ccc(NS(=O)(=O)c2ccc(C(=O)N3CCCC(C)C3)cc2)cc1 (stereo unspecified) do in these assays?
M5 antag: inactive; CHRM5 agonist: 36; M4 PAM: inactive; M4 antag: inactive; M4 ag: 36; CHRM5 PAM: inactive

Results for CCN(C(=O)CC(C)C)c1nnc(Cn2nnc3ccccc32)s1 ?
M5 antag: inactive; CHRM5 agonist: inactive; M4 PAM: inactive; M4 antag: inactive; M4 ag: inactive; CHRM5 PAM: inactive

Results for COc1ccc(-n2nnnc2C(c2cc3ccccc3o2)N2CCN(C/C=C/c3ccccc3)CC2)cc1 (stereo unspecified) ?
M5 antag: 36; CHRM5 agonist: inactive; M4 PAM: inactive; M4 antag: inactive; M4 ag: inactive; CHRM5 PAM: inactive

What do the screens show for `CCNc1nc(NC#N)nc(SCC(=O)OCC)n1`?
M5 antag: inactive; CHRM5 agonist: inactive; M4 PAM: inactive; M4 antag: inactive; M4 ag: inactive; CHRM5 PAM: inactive

What do the screens show for `CC(=O)SC1CC(=O)N(c2c(C)cccc2C)C1=O` (stereo unspecified)?
M5 antag: inactive; CHRM5 agonist: inactive; M4 PAM: inactive; M4 antag: inactive; M4 ag: inactive; CHRM5 PAM: 21

Results for COc1ccc(CCN(Cc2cc3cccc(C)c3[nH]c2=O)C(=O)NC2CCCCC2)cc1OC ?
M5 antag: inactive; CHRM5 agonist: inactive; M4 PAM: inactive; M4 antag: 31; M4 ag: inactive; CHRM5 PAM: inactive

How did CN1CCN(CC#CCC(O)(c2ccccc2)C2CCCC2)CC1 (stereo unspecified) do in these assays?
M5 antag: inactive; CHRM5 agonist: inactive; M4 PAM: inactive; M4 antag: inactive; M4 ag: inactive; CHRM5 PAM: inactive

Results for CCC1(c2ccccc2)NC(=O)N(CC(=O)Nc2cccc(S(=O)(=O)N3CCCCC3)c2)C1=O (stereo unspecified) ?
M5 antag: inactive; CHRM5 agonist: inactive; M4 PAM: inactive; M4 antag: inactive; M4 ag: inactive; CHRM5 PAM: inactive

How did O=C(COc1ccc2c(c1)oc(=O)c1ccccc12)NC(Cc1ccc(Cl)cc1)C(=O)O (stereo unspecified) do in these assays?
M5 antag: inactive; CHRM5 agonist: inactive; M4 PAM: inactive; M4 antag: inactive; M4 ag: inactive; CHRM5 PAM: inactive
